Data as given in ChEMBL document CHEMBL4627400, “Discovery of Dihydropyrrolo[1,2-a]pyrazin-3(4H)-one-Based Second-Generation GluN2C- and GluN2D-Selective Positive Allosteric Modulators (PAMs) of the N-Methyl-d-Aspartate (NMDA) Receptor” (J Med Chem, 2020).
pEC50: −log10 of the molar value. In brackets after ≈: the same amount, converted by molar mass.

What was measured:
[1] = target: T1, Glutamate NMDA receptor; Grin1/Grin2c (Rattus norvegicus) (UniProt P35439+Q00961); assay: Positive allosteric modulation of recombinant rat GluN1a/GluN2C receptor expressed in Xenopus laevis oocytes assessed as increase in glycine/L-glutamate-induced channel current by measuring log of doubling concentration by two-electrode voltage clamp method; format: cell-based
How it was run: (§1)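 Oocytes expressing rat GluN1/GluN2C or GluN2D, held at −40 mV in HEPES-buffered Ba2+ solution, pH 7.4, 23 °C. Current given as percent of agonist-alone response. Doubling concentration is the concentration giving 2-fold response; reported as […] log. 6–19 oocytes from 2–3 frogs.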

[2] = target: T1, Glutamate NMDA receptor; Grin1/Grin2c (Rattus norvegicus); assay: Positive allosteric modulation of recombinant rat GluN1a/GluN2C receptor expressed in Xenopus laevis oocytes assessed as increase in glycine/L-glutamate-induced channel current at 30 uM by two-electrode voltage clamp method relative to control; format: cell-based; how it was run: as §1
[3] = target: T2, Ionotropic glutamate receptor NMDA 1/2D (Rattus norvegicus) (UniProt P35439+Q62645); assay: Positive allosteric modulation of recombinant rat GluN1a/GluN2D receptor expressed in Xenopus laevis oocytes assessed as increase in glycine/L-glutamate-induced channel current at 30 uM by two-electrode voltage clamp method relative to control; format: cell-based
How it was run: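 Oocytes expressing rat GluN1/GluN2C or GluN2D, held at −40 mV in HEPES-buffered Ba2+ solution, pH 7.4, 23 °C. […] Current given as percent of agonist-alone response. […] Doubling concentration is the concentration giving 2-fold response; reported as […] log. 6–19 oocytes from 2–3 frogs.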

[4] = target: T3, Glutamate NMDA receptor; Grin1/Grin2a (Rattus norvegicus, UniProt P35439+Q00959); assay: Positive allosteric modulation of recombinant rat GluN1a/GluN2A receptor expressed in Xenopus laevis oocytes assessed as increase in glycine/L-glutamate-induced channel current at 10 to 30 uM by two-electrode voltage clamp method relative to control; format: cell-based
How it was run: (§2)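 TEVC at −40 mV, 23 °C, in 90 NaCl/1 KCl/0.5 BaCl/0.005 EDTA/10 HEPES (mM), pH 7.4. Oocytes expressed rat GluN1/GluN2A or GluN1/GluN2B. […] Some GluN2A oocytes were BAPTA-loaded. 4–17 oocytes from 1–3 frogs.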

[5] = target: T4, Glutamate NMDA receptor; Grin1/Grin2b (Rattus norvegicus, UniProt P35439+Q00960); assay: Positive allosteric modulation of recombinant rat GluN1a/GluN2B receptor expressed in Xenopus laevis oocytes assessed as increase in glycine/L-glutamate-induced channel current at 10 to 30 uM by two-electrode voltage clamp method relative to control; format: cell-based; how it was run: as §2
[6] = Aqueous solubility of the compound at pH 7.4 after 30 mins by nephelometric analysis; format: physicochemical; settings: buffer
[7] = target: T3, Glutamate NMDA receptor; Grin1/Grin2a; assay: Positive allosteric modulation of recombinant rat GluN1a/GluN2A receptor expressed in Xenopus laevis oocytes assessed as change in 30 to 100 uM glycine/3 uM L-glutamate-induced channel current at 30 uM by two-electrode voltage clamp method (reference value: 46 +/- 5%); format: cell-based
[8] = target: T4, Glutamate NMDA receptor; Grin1/Grin2b; assay: Positive allosteric modulation of recombinant rat GluN1a/GluN2B receptor expressed in Xenopus laevis oocytes assessed as change in 30 to 100 uM glycine/3 uM L-glutamate-induced channel current at 30 uM by two-electrode voltage clamp method (reference value: 79 +/- 1%); format: cell-based; settings: read-out: %max
[9] = target: T1, Glutamate NMDA receptor; Grin1/Grin2c (Rattus norvegicus); assay: Positive allosteric modulation of recombinant rat GluN1a/GluN2C receptor expressed in Xenopus laevis oocytes assessed as change in […]/0.3 uM L-glutamate-induced channel current at 30 uM by two-electrode voltage clamp method (reference value: 19 +/- 3%); format: cell-based
How it was run: (§3)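 Oocytes expressing rat GluN1/GluN2C or GluN1/GluN2D, TEVC at −40 mV, pH 7.4, 23 °C. […] 30 μM glycine in all solutions per footnote. Vehicle versus drug compared by paired t-test; mean ± SEM.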

[10] = target: T2, Ionotropic glutamate receptor NMDA 1/2D (Rattus norvegicus); assay: Positive allosteric modulation of recombinant rat GluN1a/GluN2D receptor expressed in Xenopus laevis oocytes assessed as change in […]/0.3 uM L-glutamate-induced channel current at 30 uM by two-electrode voltage clamp method (reference value: 29 +/- 2%); format: cell-based; how it was run: as §3
[11] = target: T2, Ionotropic glutamate receptor NMDA 1/2D (Rattus norvegicus); assay: Positive allosteric modulation of recombinant rat GluN1a/GluN2D receptor expressed in Xenopus laevis oocytes assessed as increase in 10 uM glycine/L-glutamate-induced channel current at 30 uM in presence of NMDAR antagonist DL-APV by two-electrode voltage clamp method relative to control; format: cell-based
How it was run: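 GluN1/GluN2D oocytes, TEVC at −40 mV. 30 μM compound applied with 10 μM glycine plus 50 μM DL-APV (glutamate-site antagonist).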

[12] = target: T2, Ionotropic glutamate receptor NMDA 1/2D (Rattus norvegicus); assay: Positive allosteric modulation of recombinant rat GluN1a/GluN2D receptor expressed in Xenopus laevis oocytes assessed as increase in glycine/10 uM L-glutamate-induced channel current at 30 uM in presence of NMDAR antagonist 7-CKA by two-electrode voltage clamp method relative to control; format: cell-based
[13] = target: Glutamate NMDA receptor; Grin1/Grin2c (Rattus norvegicus, UniProt P35439+Q00961)
[14] = target: Ionotropic glutamate receptor NMDA 1/2D (Rattus norvegicus, UniProt P35439+Q62645)
[15] = Fraction unbound in rat plasma at 1 uM measured after 60 mins by equilibrium dialysis based LC/MS/MS analysis; format: ADME, cell-free
[16] = Cmax in C57Bl/6 mouse at 20 mg/kg, ip by LC/MS/MS analysis; format: ADME, organism-based; parameters: dose 20 mg/kg, route intraperitoneal; settings: in vivo
[17] = Half life in C57Bl/6 mouse at 20 mg/kg, ip by LC/MS/MS analysis; format: ADME, organism-based; settings: in vivo
[18] = Ratio of drug level in brain to plasma in C57Bl/6 mouse at 20 mg/kg, ip by LC/MS/MS analysis; format: ADME, organism-based; settings: read-out: BPR
[19] = Protein binding in rat plasma at 1 uM measured after 60 mins by equilibrium dialysis based LC/MS/MS analysis; format: ADME, cell-free; settings: read-out: PPB (converted)
[20] = target: T3, Glutamate NMDA receptor; Grin1/Grin2a; assay: Positive allosteric modulation of recombinant rat GluN1a/GluN2A receptor expressed in Xenopus laevis oocytes assessed as change in 30 uM glycine/3 uM L-glutamate-induced channel current at 30 uM by two-electrode voltage clamp method (reference value: 40 +/- 4%); format: cell-based
[21] = target: T4, Glutamate NMDA receptor; Grin1/Grin2b; assay: Positive allosteric modulation of recombinant rat GluN1a/GluN2B receptor expressed in Xenopus laevis oocytes assessed as change in 30 uM glycine/3 uM L-glutamate-induced channel current at 30 uM by two-electrode voltage clamp method (reference value: 84 +/- 1%); format: cell-based; settings: read-out: %max
[22] = target: T1, Glutamate NMDA receptor; Grin1/Grin2c (Rattus norvegicus); assay: Positive allosteric modulation of recombinant rat GluN1a/GluN2C receptor expressed in Xenopus laevis oocytes assessed as change in 30 uM glycine/0.5 uM L-glutamate-induced channel current at 30 uM by two-electrode voltage clamp method (reference value: 54 +/- 1%); format: cell-based; how it was run: as §3
[23] = target: T2, Ionotropic glutamate receptor NMDA 1/2D (Rattus norvegicus); assay: Positive allosteric modulation of recombinant rat GluN1a/GluN2D receptor expressed in Xenopus laevis oocytes assessed as change in 30 uM glycine/0.5 uM L-glutamate-induced channel current at 30 uM by two-electrode voltage clamp method (reference value: 54 +/- 1%); format: cell-based; how it was run: as §3
[24] = Cmax in C57Bl/6 mouse at 10 mg/kg, ip by LC/MS/MS analysis; format: ADME, organism-based; parameters: dose 10 mg/kg, route intraperitoneal; settings: in vivo
How it was run: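 Male fed C57BL/6 mice, 6–8 weeks, given 10 mg/kg i.p. (1 mg/mL, 10 mL/kg) in 50% PEG400/water. […] Samples protein-precipitated with acetonitrile, brain homogenised 1:4 in water, quantified by LC-MS/MS with verapamil internal standard.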

[25] = Half life in C57Bl/6 mouse at 10 mg/kg, ip by LC/MS/MS analysis; format: ADME, organism-based; settings: in vivo
How it was run: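 Male, fed C57BL/6 mice (6–8 weeks) got a single i.p. dose of 10 mg/kg (1 mg/mL) in 50% PEG400/water. […] Brain was homogenized 1:4 in water. Samples were acetonitrile-precipitated and measured by LC-MS/MS against a verapamil internal standard. Brain:plasma was reported from AUClast.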

[26] = Drug level in C57Bl/6 mouse brain at 10 mg/kg, ip measured at 0.25 hrs by LC/MS/MS analysis; format: ADME, organism-based; settings: read-out: Drug uptake
How it was run: (§4)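 Fed male mice, 6–8 weeks old, n = 15, 3 per time point. Dosed ip at 10 mg/kg (1 mg/mL) in 50% PEG400/water. […] Brain homogenized 1:4 in water. Samples acetonitrile-precipitated and quantified by LC-MS/MS with verapamil as internal standard.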

[27] = Drug level in C57Bl/6 mouse plasma at 10 mg/kg, ip measured at 0.25 hrs by LC/MS/MS analysis; format: ADME, organism-based; how it was run: as §4

T3 sequence (Q00959 whole entry, other chains not shown): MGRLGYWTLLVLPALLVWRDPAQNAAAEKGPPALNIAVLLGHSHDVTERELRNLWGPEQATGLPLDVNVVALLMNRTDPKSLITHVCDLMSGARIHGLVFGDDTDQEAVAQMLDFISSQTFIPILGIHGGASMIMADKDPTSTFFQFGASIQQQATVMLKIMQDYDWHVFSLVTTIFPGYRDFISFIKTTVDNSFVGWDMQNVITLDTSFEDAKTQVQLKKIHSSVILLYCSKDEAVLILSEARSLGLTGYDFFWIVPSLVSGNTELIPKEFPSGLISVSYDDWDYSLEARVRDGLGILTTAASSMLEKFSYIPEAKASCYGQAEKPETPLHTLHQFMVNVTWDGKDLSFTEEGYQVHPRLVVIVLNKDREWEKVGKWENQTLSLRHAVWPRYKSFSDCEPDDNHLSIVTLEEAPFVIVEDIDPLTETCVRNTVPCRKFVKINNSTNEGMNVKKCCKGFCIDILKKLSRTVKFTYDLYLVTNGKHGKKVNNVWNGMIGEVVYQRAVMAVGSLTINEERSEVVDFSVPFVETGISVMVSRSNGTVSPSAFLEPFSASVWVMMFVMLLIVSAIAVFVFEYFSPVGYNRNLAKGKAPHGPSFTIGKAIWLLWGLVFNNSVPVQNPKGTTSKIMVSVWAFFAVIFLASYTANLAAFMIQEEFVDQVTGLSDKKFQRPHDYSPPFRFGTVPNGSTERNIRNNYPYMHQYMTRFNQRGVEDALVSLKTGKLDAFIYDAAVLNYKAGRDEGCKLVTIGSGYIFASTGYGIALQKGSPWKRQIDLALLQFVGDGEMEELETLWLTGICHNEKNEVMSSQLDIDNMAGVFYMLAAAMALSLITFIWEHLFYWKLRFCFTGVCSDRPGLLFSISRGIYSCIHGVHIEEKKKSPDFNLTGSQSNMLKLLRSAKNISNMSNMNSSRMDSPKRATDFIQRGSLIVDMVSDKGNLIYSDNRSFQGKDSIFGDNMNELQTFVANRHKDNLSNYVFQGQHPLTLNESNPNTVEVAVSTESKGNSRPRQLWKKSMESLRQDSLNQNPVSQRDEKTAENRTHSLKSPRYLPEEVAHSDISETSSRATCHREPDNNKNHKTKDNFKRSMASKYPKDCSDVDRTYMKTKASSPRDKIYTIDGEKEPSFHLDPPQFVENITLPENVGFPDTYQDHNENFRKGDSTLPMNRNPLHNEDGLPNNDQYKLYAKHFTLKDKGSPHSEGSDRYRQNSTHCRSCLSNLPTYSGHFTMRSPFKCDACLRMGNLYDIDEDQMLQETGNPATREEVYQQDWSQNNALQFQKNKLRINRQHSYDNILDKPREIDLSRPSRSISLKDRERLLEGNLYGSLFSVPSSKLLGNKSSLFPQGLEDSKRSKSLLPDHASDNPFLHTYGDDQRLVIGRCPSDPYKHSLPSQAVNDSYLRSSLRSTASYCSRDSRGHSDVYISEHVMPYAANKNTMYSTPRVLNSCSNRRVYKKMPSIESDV
T4 sequence (Q00960 whole entry, other chains not shown): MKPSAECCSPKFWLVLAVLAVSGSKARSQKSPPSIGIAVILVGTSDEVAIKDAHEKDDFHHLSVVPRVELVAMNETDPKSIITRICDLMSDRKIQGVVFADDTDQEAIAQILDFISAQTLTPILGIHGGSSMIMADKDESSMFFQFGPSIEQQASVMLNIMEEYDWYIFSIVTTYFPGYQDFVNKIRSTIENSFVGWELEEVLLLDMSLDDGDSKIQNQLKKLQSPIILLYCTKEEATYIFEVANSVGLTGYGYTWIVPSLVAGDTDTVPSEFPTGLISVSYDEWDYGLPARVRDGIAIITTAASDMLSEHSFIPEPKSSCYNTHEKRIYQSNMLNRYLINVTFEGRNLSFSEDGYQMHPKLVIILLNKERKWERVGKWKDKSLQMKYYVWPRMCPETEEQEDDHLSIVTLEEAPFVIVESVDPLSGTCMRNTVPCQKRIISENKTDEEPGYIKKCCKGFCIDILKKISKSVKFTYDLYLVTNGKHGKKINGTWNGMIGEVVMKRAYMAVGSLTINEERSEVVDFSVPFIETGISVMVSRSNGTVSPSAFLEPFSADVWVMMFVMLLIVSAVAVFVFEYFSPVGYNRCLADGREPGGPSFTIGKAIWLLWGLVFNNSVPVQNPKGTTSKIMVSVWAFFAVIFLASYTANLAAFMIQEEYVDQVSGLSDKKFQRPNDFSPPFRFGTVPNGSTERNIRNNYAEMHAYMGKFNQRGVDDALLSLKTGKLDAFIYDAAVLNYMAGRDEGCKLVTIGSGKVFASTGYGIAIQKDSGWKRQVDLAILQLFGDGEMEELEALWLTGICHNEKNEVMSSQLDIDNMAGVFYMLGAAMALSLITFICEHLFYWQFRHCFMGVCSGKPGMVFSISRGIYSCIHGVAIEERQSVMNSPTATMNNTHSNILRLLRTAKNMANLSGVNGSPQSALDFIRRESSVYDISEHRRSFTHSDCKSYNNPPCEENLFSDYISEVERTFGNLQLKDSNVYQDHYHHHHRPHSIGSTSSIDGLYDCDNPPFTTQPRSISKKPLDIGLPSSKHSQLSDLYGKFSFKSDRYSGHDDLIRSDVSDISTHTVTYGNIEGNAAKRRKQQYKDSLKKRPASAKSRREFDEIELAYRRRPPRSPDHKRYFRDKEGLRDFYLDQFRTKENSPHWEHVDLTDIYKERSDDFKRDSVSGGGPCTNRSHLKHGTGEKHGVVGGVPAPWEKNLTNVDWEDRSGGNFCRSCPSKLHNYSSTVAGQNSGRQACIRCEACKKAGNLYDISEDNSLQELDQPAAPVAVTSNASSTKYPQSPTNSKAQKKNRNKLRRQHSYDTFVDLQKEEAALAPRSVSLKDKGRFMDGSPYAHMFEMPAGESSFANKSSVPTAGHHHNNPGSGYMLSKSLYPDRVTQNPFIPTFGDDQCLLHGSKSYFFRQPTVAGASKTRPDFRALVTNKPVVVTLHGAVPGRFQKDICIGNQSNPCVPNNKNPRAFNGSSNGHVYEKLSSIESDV

Structure (SMILES)	%max [2] [%]	%max [3] [%]	Activity [4]	Activity [5]	solubility kinetic at 0.5 h [6] [µM]	pEC50 [13]	pEC50 [14]	also measured
COc1ccc(OCC2c3ccc(OC)cc3CC(=O)N2CC(F)(F)F)cc1 (stereo not given)	330	160	Not Active	Not Active				log(activity) [1]: > -4.5
COc1ccc(OC[C@H]2c3cccn3CC(=O)N2Cc2cccc(F)c2)cc1	410	390			74 (≈ 28.2 µg/mL)	5.50	5.50	%max [7]: 53%; activity at 30 µM [8]: 77%; %max [9]: 48%; %max [10]: 55%; Activity [11]: 2.5%; Activity [12]: 0.4%
COc1ccc(OCC2c3cc(OC)c(OC)cc3CCN2C(=O)c2cccc(Cl)c2)cc1 (stereo not given)	230	220						fraction unbound at 1 h, 1 µM [15]: < 0.0001; Cmax [16]: 2160 nM; half-life [17]: 1.35 h; Kp [18]: 6.7; fraction unbound at 1 h, 1 µM [19]: < 0.001
COc1ccc(OC[C@@H]2c3cccn3CC(=O)N2Cc2cccc(F)c2)cc1	100	88	Not Active	Not Active	74 (≈ 28.2 µg/mL)			%max [20]: 45%; activity at 30 µM [21]: 85%; %max [22]: 57%; %max [23]: 72%
COc1ccc(OCC2c3sccc3CCN2C(=O)c2cccc(Cl)c2)cc1 (stereo not given)	280	350	Not Active	Not Active	46 (≈ 19 µg/mL)	5.40	5.40	
COc1ccc(OC[C@H]2c3cccn3CCN2C(=O)c2cccc(Cl)c2)cc1	410	450	Not Active	Not Active	36 (≈ 14.3 µg/mL)	5.70	5.70	
COc1ccc(OCC2c3cccn3CC(=O)N2Cc2cccc(F)c2)cc1 (stereo not given)	350	350	Not Active	Not Active	74 (≈ 28.2 µg/mL)	5.50	5.50	Cmax [24]: 1830 nM; t1/2 [25]: 1.07 h; concentration at 0.25 h [26]: 2500 nM; concentration at 0.25 h [27]: 1830 nM; fraction unbound at 1 h, 1 µM [19]: 0.013
COc1ccc(OCC2c3cccn3CC(=O)N2Cc2cccc(C(F)(F)F)c2)cc1 (stereo not given)	300	400	Not Active	Not Active	57 (≈ 24.5 µg/mL)	5.90	5.80	
